Broadly, the pIC50 is −log10 of the IC50, conventionally taken in molar units.

This assay deals with Neutrophil. Briefly: Antiinflammatory activity in human neutrophils assessed as fMLP-induced superoxide release after 5 mins by spectrometry. It counts as functional, cell-based. In outline: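 Neutrophils isolated from venous blood of healthy volunteers (20–35 years) by double-gradient Ficoll–Hypaque centrifugation, with hypotonic lysis of red cells. Cells at 1 × 10^6 cells/mL pretreated with test agents (100 µmol/L) at 37 °C for 5 min. Then stimulated with fMLP (1 µmol/L) with ferricytochrome c (0.5 mg/mL). Extracellular O2•– read continuously at 550 nm. Inhibition % = [(control−resting)−(compound−resting)]/(control−resting) × 100.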

pIC50: −log10 of the molar value. Some results are limits rather than exact numbers.

For the molecule `CC(C)Cc1ccc(C(C)C(=O)O)cc1` (centres undefined) [IBUPROFEN], the negative-log IC50 (pIC50) was 4.49.
The figure for `COc1cc2ccc(=O)oc2cc1OC` [SCOPARONE] is below 4.00; for `COc1cc(/C=C/CO)ccc1OCC=C(C)C` it is below 4.00.
The same measure for `COc1cc([C@@H]2Oc3c(OC)cc(/C=C/CO)cc3[C@H]2CO)cc(OC)c1O`: 4.93; for `Cn1c(=O)c2c(c3ccccc31)O[C@]1(C)C[C@@H]3c4c(c5ccccc5[nH]c4=O)OC(C)(C)[C@H]3[C@H]2C1`: below 4.00; for `CC(C)=CCOc1ccc(/C=C/CO)cc1` [EVOFOLIN C]: 5.02.
Turning to `COc1cc([C@H]2Oc3c(OC)cc(/C=C/C=O)cc3[C@@H]2CO)ccc1O`, the pIC50 is 4.50.
The same measure for `COc1cc([C@H]2Oc3c(OC)cc(/C=C/C=O)cc3[C@@H]2CO)cc(OC)c1O`: 4.71.
On to `Cn1c(=O)c2c(c3ccccc31)OC(C)(C)C=C2`, for which the pIC50 was 5.37.
On to `CC(C)=CCc1cc(/C=C/CO)ccc1O`, for which the pIC50 was 4.12.
The same measure for `CC(C)(O)[C@H](O)COc1ccc(/C=C/CO)cc1`: 4.49; for `COc1cc(C=O)cc(OC)c1O` [SYRINGALDEHYDE]: below 4.00.
Turning to `CC(c1ccccc1)c1ccc(O)c(C(C)c2ccccc2)c1` (centres undefined), the pIC50 was below 4.00.
As to `COc1cc2oc(=O)ccc2cc1O` [ISOSCOPOLETIN], the negative-log IC50 (pIC50) is 4.11.
Take `COc1c2ccoc2nc2c(OC)cccc12` [GAMMA-FAGARINE]: the pIC50 was below 4.00.
In the case of `Cn1c(=O)c2c(c3ccccc31)OC(C)(C)[C@@H]1[C@@H]2C[C@]2(C)C[C@H]1c1c(c3ccccc3n(C)c1=O)O2` [PARAENSIDIMERIN C], the pIC50 was below 4.00.
The figure for `COc1cc2ccc(=O)oc2c(OC)c1OC` [FRAXIDIN METHYL ETHER] is 4.33.
The same measure for `C[C@H](c1ccccc1)c1cccc([C@@H](C)c2ccccc2)c1O`: below 4.00.
The figure for `COc1c2[nH]c3occc3c(OC)c-2ccc1=O` [HAPLOPINE] is 4.24.
